Screens: PubChem, several laboratories
UCH37 DUB inh: inhibitors of human deubiquitinating enzyme UCH37 | AID 588478 | inhibition, % (test concentration not listed) | Q9Y5K5 | purified proteasome/UCH37, Ub-AMC cleavage fluorescence | 330,000 tested, 0.33% active;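 active = mean inhibition over replicate wells above about 20%, limit read from the data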;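 note: 0% = compound-free wells with enzyme and 100% = wells lacking proteasome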
Target sequence (Q9Y5K5 whole entry, looked up): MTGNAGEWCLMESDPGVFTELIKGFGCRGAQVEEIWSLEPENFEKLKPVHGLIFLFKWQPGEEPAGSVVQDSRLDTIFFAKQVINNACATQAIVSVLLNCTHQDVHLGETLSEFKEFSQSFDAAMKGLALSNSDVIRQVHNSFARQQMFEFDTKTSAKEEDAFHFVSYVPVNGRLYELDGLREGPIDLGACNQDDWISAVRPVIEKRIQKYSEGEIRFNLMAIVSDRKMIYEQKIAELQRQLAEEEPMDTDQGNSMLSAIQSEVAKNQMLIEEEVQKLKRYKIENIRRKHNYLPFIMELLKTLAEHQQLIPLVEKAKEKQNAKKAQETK
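Reagent: Ub-AMC substrate; assay system: Proteasome-associated human UCH37 deubiquitinase; controls: no-proteasome and no-compound wells; read-out: % inhibition of Ub-AMC cleavage fluorescence; timing: 30 min preincubation with enzyme, 25 min cleavage at room temperature; signal: AMC fluorescence from Ub-AMC cleavage, excitation 355 nm, emission 460 nm; buffer or medium: Tris-HCl pH 7.4 plus ovalbumin, ATP-MgCl2, DTT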
CTSL1 counter: counter-screen for PFM18AAP inhibitors: inhibitors of F. hepatica cathepsin L1. recombinant F. hepatica cathepsin L1, Z-Leu-Arg-MCA fluorescence. inhibition, % at 5.96 µM. 300,000 tested, 0.49% active. AID 1906;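 active = inhibition above the mean of all tested compounds plus 3 SD, set per screening campaign, cut at about 17% in these data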;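 note: 0% = plate median of test compound wells and 100% = 1 µM Z-Phe-Ala-diazomethylketone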
aDG glyco up: increases alpha dystroglycan glycosylation. Pro5-aDG cells, alpha-DG glycosylation AlphaScreen (IIH6); 0% Pro5, 100% B10-LARGE cell signal. activation, % at 10 µM. 360,000 tested, 0.22% active. AID 624168;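 active = activation of at least 8% versus controls, or a plate z-score of at least 8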;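 note: Pro5 are CHO cells carrying HIG-tagged alpha-DG that lacks glycosylation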
PKA-R2B act: activates the human PKA-R2B holoenzyme complex; 340,000 tested, 0.079% active; activation, % at 11.4 µM; P22694+P31323; PKA-R2B holoenzyme dissociation, Cy5-IP20 fluorescence polarization; R2B truncated from residue 108, S112A mutant; 0% DMSO only, 100% 113 µM cGMP;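 active = activation above a cutoff set at the mean over all compounds plus 3 SD, cut at about 18% in these data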;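 note: higher means more holoenzyme dissociation and a rise in polarization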
PKA-R1A activ: activators of PKA-R1A complex; P00514+P68181; PKA-R1A dissociation, Cy5-IP20 fluorescence polarization; scaled: DMSO 0%, 113 µM cGMP 100%; activation, % at 11.4 µM; 340,000 tested, 0.083% active; AID 504707;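 active = percent activation above the mean of all tested compounds plus 3 SD, cut at about 19% in these data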;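 note: higher means more PKAc released from R1A so a rise in polarization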
UCH37 reconfirm: UCH37 Ub-AMC cleavage inhibition, confirmed; Proteasome-bound UCH37, Ub-AMC cleavage fluorescence; inhibition, % at 20 µM; AID 624100; 480 tested, 27% active; shares compounds with UCH37 DUB inh;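 active = average inhibition over replicates above about 50%, so the earlier screening hit is confirmed, limit read from the data; inactive = the rest, counted as false positives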;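 note: based on cleavage rate fitted by regression over a 30 min kinetic read; 0% = proteasome plus Ub-AMC and 100% = Ub-AMC without proteasome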
* hit, by the source's call; . = not tested or not shown. Hits are enriched below; roughly 0.94% of the tested compounds scored in any of these assays.

SMILES | UCH37 DUB inh | CTSL1 counter | aDG glyco up | PKA-R2B act | PKA-R1A activ | UCH37 reconfirm
CN1CCN(C2=CC3=CC(=C(C#N)C#N)CCC3CC2)CC1 (centres undefined) | 26* | . | 0 | -3 | -12 | 15
Cc1ccc(C(=O)NC2(O)C(=O)c3ccccc3C2=O)cc1C | 78* | 58* | 0 | 4 | -3 | 61*
CCOc1ccc(C=NNC(=O)c2cc3ccccc3cc2OC)cc1 | -12 | . | . | . | . | .
CC1=C(C(=O)OCc2ccccc2)C(c2ccccc2Cl)NC(=O)N1CCCC(=O)O (centres undefined) | 41* | -2 | 0 | -11 | -20 | 9
O=C1NC(=O)C(=Cc2ccccc2[N+](=O)[O-])S1 | 86* | . | 0 | -1 | 6 | 99*
O=C1N/C(=N\N=Cc2ccco2)SC1Cc1ccc(F)cc1 (centres undefined) | 7 | . | . | . | . | .
CCCNC(=O)Cn1c(=CC(=O)C(C)(C)C)sc(=Cc2ccc(-c3ccc([N+](=O)[O-])cc3)o2)c1=O | 9 | . | . | . | . | .
O=C1C(Cl)=C(NCCc2ccccc2)C(=O)c2ccccc21 | 76* | . | 0 | 0 | -9 | 87*
CC1=NN(c2ccccc2)C(=O)/C1=C/C=C/C=C/N(C)C | 32* | 2 | 0 | 2 | 2 | 30
COC(=O)NN=Cc1ccc(Oc2ccccc2)cc1 | 2 | . | . | . | . | .
CCN1/C(=C/c2ccc3cc(C)ccc3[n+]2CC)Sc2ccccc21 | 36* | 5 | 2 | 3 | -5 | 44
O=C1C(NS(=O)(=O)c2ccc(Br)cc2)=C(N2CCCCC2)C(=O)c2ccccc21 | 14 | -1 | 0 | -4 | -5 | .
CC12CCC(C(=O)O)(CC1=NO)C2(C)C (centres undefined) | 4 | . | . | . | . | .
COc1ccc(C=NNC(=O)c2cccc(NC(C)=O)c2)c(C(=O)O)c1OC | 5 | . | . | . | . | .
CCOC(=O)c1c(-c2ccccc2)csc1NC(=O)CCN1C(=O)c2ccccc2C1=O | -1 | 0 | 0 | -2 | -1 | .
CCc1ccc(Nc2ccc3nonc3c2[N+](=O)[O-])cc1 | 2 | 1 | 1 | -1 | -6 | .
CCC(=NNC(=O)C1CCCC1)c1cccc(Br)c1 | 1 | . | . | . | . | .
O=C(O)c1cc(-c2ccc(/C=C3/SC(=S)N(Cc4ccccc4)C3=O)o2)ccc1Cl | 45* | . | 0 | 6 | 1 | 60*
O=C1c2ccccc2-c2nc3ccccc3nc21 | 45* | 0 | 2 | -7 | 5 | 23
O=C(COC(=O)c1ccc([N+](=O)[O-])s1)Nc1ccc(F)cc1 | 67* | . | 0 | 0 | -1 | 77*
CCN1CCN(C(=O)c2nn(-c3ccc(OC)cc3)c(=O)c3c2c2ccccc2n3C)CC1 | 2 | 1 | 0 | -5 | 4 | .
CCNC(=S)NN=C(C)c1ccc(Cl)s1 | 7 | . | . | . | . | .
O=C(COC(=O)c1ccc([N+](=O)[O-])s1)Nc1cccc(S(=O)(=O)NC2=NCCCCC2)c1 | 62* | 70* | 0 | -11 | -3 | 4
O=C1CCCC2=C1C(c1ccc3c(c1)OCO3)c1c([nH]n(-c3ccccc3)c1=O)N2 (centres undefined) | 32* | 1 | 0 | -8 | -4 | 33
O=C1Cc2ccccc2C(=O)N1Cc1cccc(Cl)c1 | 34* | . | 0 | -1 | -6 | 17
SMILES | UCH37 DUB inh | CTSL1 counter | aDG glyco up | PKA-R2B act | PKA-R1A activ | UCH37 reconfirm
CNC(=O)OCc1cccc(COC(=O)NC)n1 | 35* | 3 | 0 | -11 | 8 | 21
O=C(CCN1C(=O)/C(=C/c2cccs2)SC1=S)Nc1ccc(C(=O)O)c(O)c1 | 26* | 2 | 0 | -3 | 6 | 18
CNC(=S)NNc1nc(N2CCOCC2)nc(N2CCOCC2)n1 | 4 | -1 | 0 | -6 | -6 | .
O=C1OC(c2ccc3ccccc3c2O)(c2ccc3ccccc3c2O)c2ccccc21 | 26* | . | 0 | -16 | -1 | -36
CCOC(=O)c1c(-c2ccc(-c3ccccc3)cc2)csc1NC(=O)CNCCN(C)C | 25* | 3 | 0 | 2 | -1 | 84*
O=C(OCc1nnc(-c2ccccc2)o1)c1ccc([N+](=O)[O-])s1 | 80* | . | 0 | 2 | 12 | 44
COc1cc(Cl)c(NC2=CC(=O)C(=O)c3ccccc32)c(OC)c1 | 54* | . | 2 | -7 | 11 | 15
O=C(O)CCSc1ccccn1 | 4 | 2 | 0 | 0 | 3 | .
CCCCNC(=O)c1onc(CSc2ccc(Cl)cc2)c1C(=O)NCCCC | 36* | 7 | 0 | 6 | 1 | -5
O=C1C=C(Nc2ccc(F)cc2)c2ccccc2C1=O | 57* | . | 8.9* | 0 | -3 | 18
Cc1ccc(C=NNC(=O)c2nnn(-c3nonc3N)c2CSc2ccccc2)o1 | 0 | . | . | . | . | .
COc1ccc(NC(=O)C2CCCCN2N)cc1OC (centres undefined) | 29* | -4 | 0 | -3 | -2 | 46
C(=Nn1cnc2ccccc21)c1cccnc1 | 9 | . | . | . | . | .
COc1ccccc1C1/C(=C(\O)c2ccc3c(c2)OCCO3)C(=O)C(=O)N1CCCn1ccnc1 (centres undefined) | 42* | 1 | 0 | -6 | 8 | 33
Cc1ccc(C)c(OCC(=O)NN=Cc2ccsc2)c1 | 0 | . | . | . | . | .
CCCCCC1CCC(C(=O)NCCN2CCOCC2)CC1 (centres undefined) | 4 | 4 | 0 | 6 | 7 | .
O=C(NC(=S)Nc1ccc(Oc2ccc(Cl)cc2)cc1)c1ccccc1 | 47* | -2 | 0 | -13 | -13 | 6
O=[N+]([O-])c1ccc(O)c(C=NNc2ccc(S(=O)(=O)O)cc2)c1 | 25* | . | 0 | 9 | -2 | 15
COc1ccc(C=NNC(=O)c2cc(-c3ccccc3)nc3ccccc23)c(C(=O)O)c1OC | 10 | . | . | . | . | .
Cc1cc(NC(=O)Nc2ccccc2F)ccc1Br | 38* | 3 | 0 | -11 | -3 | 17
O=C(NNC1CC(=O)N(c2ccc(Cl)cc2)C1=O)c1ccccc1Cl (centres undefined) | 2 | -4 | 0 | -3 | 1 | .
CCCCCCCCC(=O)NN=C(C)c1ccco1 | 2 | . | . | . | . | .
COc1cccc(NC2=C(Cl)C(=O)OC2OC(=O)c2ccco2)c1 (centres undefined) | 37* | 7 | 0 | -3 | -3 | 5
C(=NNc1nc(Nc2ccccc2)nc(Nc2ccccc2)n1)c1cccnc1 | 2 | . | . | . | . | .
CCOC(=O)c1c2c(n(Cc3ccccc3)c1C)C(=O)C(=O)c1ccccc1-2 | . | . | -1 | -6 | -3 | .
CCOC(=O)c1sc(=S)n(CC)c1N | 52* | -2 | 0 | -1 | -8 | 25
CCC(=O)N(CC)C1=C(O)c2ccccc2C(=O)C1=O | 37* | 2 | 0 | 13 | 9 | 9
